The text below walks through data of ChEMBL document CHEMBL3826879, “Synthesis and biological evaluation of analogues of the potent ADAM8 inhibitor cyclo(RLsKDK) for the treatment of inflammatory diseases and cancer metastasis” (Bioorg Med Chem, 2016).

Each structure is given as a SMILES string. Where a SMILES comes first, the peptide text is derived from it. Bridges are numbered along the chain shown (N, C = ends). [ ]: non-standard residue; d: D form. Arg(NO2) = N=C(NCCC[C@H](N)C(=O)O)N[N+](=O)[O-]; Lys(Me3) = C[N+](C)(C)CCCC[C@H](N)C(=O)O; hArg = N=C(N)NCCCC[C@H](N)C(=O)O; tBuAla = CC(C)(C)C[C@H](N)C(=O)O; Cit = NC(=O)NCCC[C@H](N)C(=O)O; hLeu = CC(C)CC[C@H](N)C(=O)O; β3hS = N[C@@H](CO)CC(=O)O; Nle = CCCC[C@H](N)C(=O)O; Orn = NCCC[C@H](N)C(=O)O; Dab = NCC[C@H](N)C(=O)O; Nva = CCC[C@H](N)C(=O)O; Dap = NC[C@H](N)C(=O)O; βAla = NCCC(=O)O

This assay deals with T1, Disintegrin and metalloproteinase domain-containing protein 8 (Homo sapiens, UniProt P78325).
T1 sequence (P78325 whole entry): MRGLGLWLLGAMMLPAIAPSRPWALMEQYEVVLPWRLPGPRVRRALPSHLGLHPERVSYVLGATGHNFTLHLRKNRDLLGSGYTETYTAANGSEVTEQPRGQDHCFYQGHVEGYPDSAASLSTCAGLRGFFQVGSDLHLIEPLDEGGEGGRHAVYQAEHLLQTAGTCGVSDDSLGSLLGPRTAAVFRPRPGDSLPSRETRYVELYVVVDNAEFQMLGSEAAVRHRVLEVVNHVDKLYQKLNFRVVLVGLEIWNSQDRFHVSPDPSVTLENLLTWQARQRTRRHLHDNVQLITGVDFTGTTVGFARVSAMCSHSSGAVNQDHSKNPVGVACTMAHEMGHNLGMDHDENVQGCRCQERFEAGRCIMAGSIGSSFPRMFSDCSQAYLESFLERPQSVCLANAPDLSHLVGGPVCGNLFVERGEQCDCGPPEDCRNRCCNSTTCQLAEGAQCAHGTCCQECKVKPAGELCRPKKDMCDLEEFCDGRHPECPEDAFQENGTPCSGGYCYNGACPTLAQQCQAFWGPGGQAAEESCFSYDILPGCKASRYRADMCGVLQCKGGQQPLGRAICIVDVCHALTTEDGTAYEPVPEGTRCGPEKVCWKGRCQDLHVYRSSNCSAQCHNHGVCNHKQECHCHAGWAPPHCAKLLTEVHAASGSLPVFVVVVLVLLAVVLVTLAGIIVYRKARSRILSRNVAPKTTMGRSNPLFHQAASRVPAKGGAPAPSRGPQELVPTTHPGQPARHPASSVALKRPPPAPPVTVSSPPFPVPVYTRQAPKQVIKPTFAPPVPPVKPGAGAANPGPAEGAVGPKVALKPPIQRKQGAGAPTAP
Put plainly: Inhibition of ADAM8 (unknown origin) expressed in African green monkey COS7 cells co-expressing CD23 assessed as inhibition of CD23 shedding after 6 hrs by ELISA. It is filed as cell-based, COS-7. A digest of the protocol: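 COS7 cells co-transfected with CD23 and ADAM8 cDNA, seeded at 2 × 10^5 cells/well and exposed to peptide at 10 nM–10 μM for 6 h. Supernatant CD23 measured by sandwich ELISA: biotinylated anti-CD23 monoclonal antibody, 2 h at room temperature, streptavidin–HRP 1 h, TMB substrate, absorbance at 405 nm. Samples in duplicate against 400–12.5 units/mL standards. IC50 derived.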
In general terms: ELISA stands for enzyme-linked immunosorbent assay.
Turning to `CC(C)C[C@@H]1NC(=O)[C@H](CCCNC(=N)N)NC(=O)[C@H](CCCCN)NC(=O)[C@H](CC(=O)O)NC(=O)[C@H](CCCCN)NC(=O)C[C@@H](C(=O)O)NC1=O` (KDKRLD-OH; lactam N-6), the IC50 came out at 420 nM.

As to `CC(C)C[C@@H]1NC(=O)[C@H](CCCNC(=N)N)NC(=O)[C@H](CCCCN)NC(=O)[C@H](CC(=O)O)NC(=O)[C@H](CCCCN)NC(=O)[C@H](CO)NC1=O` (cyclo(DKRLSK)), the IC50 is 240 nM.

For `CC(C)C[C@@H]1NC(=O)[C@H](CCCNC(=N)N)NC(=O)[C@H](CCCCN)NC(=O)[C@H](CC(=O)O)NC(=O)[C@H](CCCCN)NC(=O)C[C@H](CO)NC1=O` (cyclo(DKRL[β3hS]K)), the IC50 is 157 nM.

For `CC(C)C[C@@H]1NC(=O)[C@H](CCCNC(=N)N)NC(=O)[C@H](CCCCN)NC(=O)[C@H](CC(=O)O)NC(=O)[C@H](CCCCN)NC(=O)CCNC1=O` (cyclo(DKRL[βAla]K)), the IC50 is 1650 nM.

For the molecule `CCCC[C@@H]1NC(=O)[C@H](CCCNC(=N)N)NC(=O)[C@H](CCCCN)NC(=O)[C@H](CC(=O)O)NC(=O)[C@H](CCCCN)NC(=O)CCNC1=O` (cyclo(DKR[Nle][βAla]K)), the IC50 amounted to 378 nM.

As to `CCC[C@@H]1NC(=O)[C@H](CCCNC(=N)N)NC(=O)[C@H](CCCCN)NC(=O)[C@H](CC(=O)O)NC(=O)[C@H](CCCCN)NC(=O)CCNC1=O` (cyclo(DKR[Nva][βAla]K)), the IC50 worked out at 452 nM.

For `CC(C)CC[C@@H]1NC(=O)[C@H](CCCNC(=N)N)NC(=O)[C@H](CCCCN)NC(=O)[C@H](CC(=O)O)NC(=O)[C@H](CCCCN)NC(=O)C[C@H](CO)NC1=O` (cyclo(DKR[hLeu][β3hS]K)), the IC50 worked out at 142 nM.

Turning to `CC(C)CC[C@@H]1NC(=O)[C@H](CCCNC(=N)N)NC(=O)[C@H](CCCCN)NC(=O)[C@H](CC(=O)O)NC(=O)[C@H](CCCCN)NC(=O)CCNC1=O` (cyclo(DKR[hLeu][βAla]K)), the IC50 came to 220 nM.

`CC(C)(C)C[C@@H]1NC(=O)[C@H](CCCNC(=N)N)NC(=O)[C@H](CCCCN)NC(=O)[C@H](CC(=O)O)NC(=O)[C@H](CCCCN)NC(=O)CCNC1=O` (cyclo(DKR[tBuAla][βAla]K)): the IC50 worked out at 256 nM.

For the molecule `CC(C)C[C@@H]1NC(=O)[C@H](CCCCNC(=N)N)NC(=O)[C@H](CCCCN)NC(=O)[C@H](CC(=O)O)NC(=O)[C@H](CCCCN)NC(=O)C[C@H](CO)NC1=O` (cyclo(DK[hArg]L[β3hS]K)), the IC50 stood at 368 nM.

Regarding `CC(C)C[C@@H]1NC(=O)[C@H](CCCNC(=N)N)NC(=O)[C@H](CCN)NC(=O)[C@H](CC(=O)O)NC(=O)[C@H](CCCCN)NC(=O)CCNC1=O` (cyclo(D[Dab]RL[βAla]K)), the IC50 was more than 5000 nM.

For the molecule `CC(C)C[C@@H]1NC(=O)[C@H](CCCNC(=N)N)NC(=O)[C@H](CN)NC(=O)[C@H](CC(=O)O)NC(=O)[C@H](CCCCN)NC(=O)CCNC1=O` (cyclo(D[Dap]RL[βAla]K)), the IC50 was more than 5000 nM.

As to `CC(C)C[C@@H]1NC(=O)[C@H](CCCNC(=N)N)NC(=O)[C@H](CCCC[N+](C)(C)C)NC(=O)[C@H](CC(=O)O)NC(=O)[C@H](CCCCN)NC(=O)CCNC1=O` (cyclo(D[Lys(Me3)]RL[βAla]K)), the IC50 is more than 10000 nM.

With `CC(C)C[C@@H]1NC(=O)[C@H](CCCNC(=N)N)NC(=O)[C@H](CCCN)NC(=O)[C@H](CC(=O)O)NC(=O)[C@H](CCCCN)NC(=O)CCNC1=O` (cyclo(D[Orn]RL[βAla]K)), the half-maximal inhibitory concentration (IC50) is more than 5000 nM.

Consider `CC(C)C[C@@H]1NC(=O)[C@H](CCCNC(=N)N[N+](=O)[O-])NC(=O)[C@H](CCCCN)NC(=O)[C@H](CC(=O)O)NC(=O)[C@H](CCCCN)NC(=O)C[C@H](CO)NC1=O` (cyclo([Arg(NO2)]L[β3hS]KDK)), for which the IC50 worked out at 1240 nM.

Take `CC(C)C[C@@H]1NC(=O)[C@H](CCCNC(=N)N[N+](=O)[O-])NC(=O)[C@H](CCCCN)NC(=O)[C@H](CC(=O)O)NC(=O)[C@H](CCCCN)NC(=O)CCNC1=O` (cyclo([Arg(NO2)]L[βAla]KDK)): the IC50 stood at 2350 nM.

`CC(C)C[C@@H]1NC(=O)[C@H](CCCNC(N)=O)NC(=O)[C@H](CCCCN)NC(=O)[C@H](CC(=O)O)NC(=O)[C@H](CCCCN)NC(=O)C[C@H](CO)NC1=O` (cyclo([Cit]L[β3hS]KDK)): the IC50 is 192 nM.

On to `CC(C)C[C@@H]1NC(=O)[C@H](CCCNC(N)=O)NC(=O)[C@H](CCCCN)NC(=O)[C@H](CC(=O)O)NC(=O)[C@H](CCCCN)NC(=O)CCNC1=O` (cyclo([Cit]L[βAla]KDK)), for which the IC50 was found to be 890 nM.

Broadly, the IC50 is the midpoint of a concentration-inhibition curve.
